≈ marks a conversion by molar mass, not a printed value. Calls of active or inactive are those of the source. No cut-off for these calls is given here.
Key:
Plasmodium falciparum [1] = assay: Antiplasmodial activity against chloroquine-resistant Plasmodium falciparum W2 infected in human RBCs after 72 hrs by parasite lactate dehydrogenase assay; assay type: functional, organism-based; details: W2, 72 h
Procedure, shortened: (§1)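 Asynchronous cultures (parasitemia 1−1.5%, 1% final hematocrit) in human type A-positive RBCs, RPMI 1640 with 1% AlbuMax, hypoxanthine, Hepes and glutamine. Exposed to serial dilutions (DMSO <1% final) for 72 h at 37 °C under 1% O₂/5% CO₂/94% N₂. Growth read as pLDH activity at OD₆₅₀ (modified Makler method).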

Plasmodium falciparum [2] = assay: Antiplasmodial activity against chloroquine-sensitive Plasmodium falciparum D10 infected in human RBCs after 72 hrs by parasite lactate dehydrogenase assay; assay type: functional, organism-based; details: D10, 72 h; procedure, shortened: as §1
Plasmodium falciparum [3] = assay: Resistant index, ratio of IC50 for chloroquine-resistant Plasmodium falciparum W2 to IC50 for chloroquine-sensitive Plasmodium falciparum D10; assay type: functional
[4] = Cytotoxicity against human HepG2 cells assessed as cell viability after 24 hrs by neutral red uptake assay; assay type: cell-based; details: read-out: TC50
Procedure, shortened: (§2)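 NIH3T3 cells grown in DMEM and HepG2 in EMEM, both with 10% FCS, glutamine/penicillin/streptomycin and non-essential amino acids, 37 °C, 5% CO₂. Cells trypsinized at confluence and resuspended. Viability by neutral red uptake after 24 h exposure. Student's t test, p < 0.05.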

[5] = Cytotoxicity against mouse NIH/3T3 cells assessed as cell viability after 24 hrs by neutral red uptake assay; assay type: cell-based, NIH3T3; details: read-out: TC50; procedure, shortened: as §2
[6] = Chemical stability of the compound at pH 2 at 37 degC after 1 hr by NMR analysis; assay type: physicochemical; details: buffer, pH 2, 1 h
[7] = Chemical stability of the compound at pH 7.4 at 37 degC by NMR analysis; assay type: physicochemical; details: buffer
[8] = Chemical stability in DMSO/D2O mixture solution at 25 degC by NMR analysis; assay type: physicochemical
[9] = Chemical stability of the compound at pH 7.4 at 37 degC measured for 24 hrs by NMR analysis; assay type: physicochemical; details: buffer, pH 7.4, 24 h
[10] = Chemical stability of the compound at pH 2 at 37 degC measured for 24 hrs by NMR analysis; assay type: physicochemical; details: buffer, pH 2, 24 h
Oryctolagus cuniculus = organism: Oryctolagus cuniculus; assay: Inhibition of rabbit kidney Na+/K+ ATPase hydrolytic activity assessed as inorganic phosphate production at 10 uM by malachite green staining-based colorimetric assay
Procedure, shortened: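 Na⁺,K⁺-ATPase membrane fragments prepared from rabbit kidney outer medulla and used at about 1 μg/mL protein. Buffer: 25 mM MOPS pH 7.0, 100 mM NaCl, 20 mM KCl, 3 mM MgCl₂. Test agent at 10 μM, with ouabain as reference. Pi release measured by malachite green colorimetry.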

Plasmodium berghei [11] = assay: Antiplasmodium activity against chloroquine-sensitive Plasmodium berghei ANKA infected in BALB/c mouse assessed as decrease in parasitemia administered as po until day 4 measured 24 hrs post last dose by Giemsa staining; assay type: functional
Procedure, shortened: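 P. berghei ANKA in female 5-week-old BALB/c mice (19 g), infected ip with 2 × 10⁷ parasitized erythrocytes. Fresh aqueous stocks (100 mg/mL) diluted 1.5-fold to give 6−7 doses from 4.4 to 50 mg/kg, given once daily by oral gavage starting 4 h post-infection through day 4. Parasitemia read from Giemsa tail-blood smears 24 h after last dose. ED50 from four-parameter logistic fit.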

[12] = Intrinsic clearance in rat liver microsomes at 1 uM; assay type: ADME, Microsome; details: read-out: CLH
Procedure, shortened: (§3)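 Substrate at 1 μM with 0.2 mg/mL mouse or rat liver microsomal protein in 100 mM phosphate, pH 7.4. Reaction started with NADPH regenerating system (1 mM NADPH, 10 mM G6P, 0.4 U/mL G6PDH) and stopped with acetonitrile at intervals over 0−45 min, in duplicate. HPLC-MS depletion fitted monoexponentially; Clint = k × V/P.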

CYP3A4 = assay: Metabolic stability in human liver microsomes assessed as compound ramining after 1 hr in presence of human recombinant CYP3A4; assay type: ADME, Microsome; details: in the assay text read “assessed” for “in human liver microsomes assessed”, read-out: Stability
Procedure, shortened: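 Substrate at 1 μM final (0.25% organic solvent) incubated 1 h at 37 °C with recombinant hCYP3A4 (20 pmol/mL), with or without NADPH regenerating system. Stopped with acetonitrile. Result is % remaining from MS peak area with NADPH relative to without. CV typically within 10%.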

[13] = Intrinsic clearance in mouse liver microsomes at 1 uM; assay type: ADME, Microsome; details: read-out: CLH; procedure, shortened: as §3
[14] = Chemical stability of the compound at pH 7.4; assay type: physicochemical; details: buffer
[15] = Aqueous solubility of the compound in water at pH 3 after 24 hrs; assay type: physicochemical
Procedure, shortened: (§4)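 Prepared from 10 mM DMSO stock as 250 μM in 50 mM acetic acid (pH 3) or 50 mM ammonium acetate (pH 7.4), 2.5% DMSO final, in filter plates. Filtrate diluted 1:2 and run on UPLC/UV/TOF-MS at 254 nm. Solubility from sample UV area versus a 250 μM standard in acetonitrile/buffer.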

[16] = Aqueous solubility of the compound in water at pH 7.4 after 24 hrs; assay type: physicochemical; procedure, shortened: as §4
[17] = target: T1, Chloroquine resistance transporter (Plasmodium falciparum) (UniProt Q9N623); assay: Inhibition of chloroquine-sensitive Plasmodium falciparum D10 CRT expressed in Xenopus laevis oocytes assessed as [3H]-chloroquine uptake at 100 uM after 1.5 to 2 hrs; assay type: cell-based; details: Oocyte
T1 sequence (whole entry): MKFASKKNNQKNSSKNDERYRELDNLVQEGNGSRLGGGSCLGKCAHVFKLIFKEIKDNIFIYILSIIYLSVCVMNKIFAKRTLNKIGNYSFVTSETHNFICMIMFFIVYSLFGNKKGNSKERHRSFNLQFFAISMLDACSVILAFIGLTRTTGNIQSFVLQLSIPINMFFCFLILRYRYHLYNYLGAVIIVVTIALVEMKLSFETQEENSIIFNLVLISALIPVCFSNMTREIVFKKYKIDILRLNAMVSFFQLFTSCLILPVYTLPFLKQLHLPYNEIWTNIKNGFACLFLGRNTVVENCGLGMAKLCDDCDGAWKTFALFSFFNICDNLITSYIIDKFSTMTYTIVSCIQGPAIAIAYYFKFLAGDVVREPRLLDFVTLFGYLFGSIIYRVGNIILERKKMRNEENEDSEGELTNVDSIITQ
Procedure, shortened: (§5)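 Oocytes injected with Dd2 or D10 PfCRT cRNA (20 ng per oocyte). Compound at 100 μM extracellular. [³H]CQ (0.3 μM) uptake measured 3−5 days post-injection over 1.5−2 h at 27.5 °C, in pH 6.0 medium containing 15 μM unlabeled CQ. 10 oocytes per treatment, five experiments. Compared by ANOVA with Tukey's test.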

[18] = target: T1, Chloroquine resistance transporter (Plasmodium falciparum); assay: Inhibition of chloroquine-resistant Plasmodium falciparum Dd2 CRT expressed in Xenopus laevis oocytes assessed as reduction in [3H]-chloroquine uptake at 100 uM after 1.5 to 2 hrs; assay type: cell-based; details: Oocyte; procedure, shortened: as §5
[19] = target: Potassium voltage-gated channel subfamily H member 2 (Rattus norvegicus); assay: Inhibition of rat ERG after 2 to 3 days by patch clamp assay
[20] = target: T2, Chloroquine resistance transporter (Plasmodium falciparum, UniProt Q9N623); assay: Inhibition of chloroquine-resistant Plasmodium falciparum Dd2 CRT expressed in Xenopus laevis oocytes assessed as reduction in [3H]-chloroquine uptake after 1.5 to 2 hrs
T2 sequence (Q9N623 whole entry): T1 sequence (whole entry)

Plasmodium berghei [21] = assay: Antiplasmodium activity against chloroquine-sensitive Plasmodium berghei ANKA infected in BALB/c mouse assessed as decrease in parasitemia at 50 mg/kg, ip administered until day 4 measured 24 hrs post last dose by Giemsa staining; assay type: functional, organism-based; design: dose 50 mg/kg
Procedure, shortened: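 Peters 4-day test, P. berghei ANKA, female 5-week-old BALB/c mice infected ip with 2 × 10⁷ parasitized erythrocytes. Single group of six mice given 50 mg/kg ip daily, starting 4 h post-infection through day 4. Parasitemia counted on Giemsa tail-blood smears 24 h after final treatment.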

Row | Compound | IC50 (Plasmodium falciparum [1]) [nM] | IC50 (Plasmodium falciparum [2]) [nM] | Ratio IC50 (Plasmodium falciparum [3]) | CC50 at 24 h [4] [nM] | CC50 at 24 h [5] [nM] | further results
1 | CCn1cnc2cc(Nc3ccnc4cc(Cl)ccc34)ccc2c1=O | > 1000 | > 1000 |  |  |  | 
2 | CCN(CC)Cc1cc(Nc2ccnc3cc(Cl)ccc23)ccc1O.Cl | 19 | 25 | 0.7 |  |  | 
3 | Clc1ccc2c(Nc3ccc4c(c3)OCN(Cc3ccccc3)C4)ccnc2c1 | 31 | 38 | 0.8 | 15000 | 40000 | Stability [6]: Unstable; Stability [7]: Stable; Stability [8]: Stable
4 | CCN1CNc2cc(Nc3ccnc4cc(Cl)ccc34)ccc2C1 | 60 | 11 | 5.4 |  |  | Stability [9]: Stable; Stability [10]: Stable
5 | CCCN1CNc2cc(Nc3ccnc4cc(Cl)ccc34)ccc2C1 | 53 | 21 | 2.5 | 5700 | 17000 | inhibition (Oryctolagus cuniculus): 35%; ED50 (Plasmodium berghei [11]): 8.74 mg/kg; microsomal CLint at 1 µM [12]: 121 µL/min/mg; remaining at 1 h (CYP3A4): 43%; microsomal CLint at 1 µM [13]: 219 µL/min/mg; Stability [14]: 100%; solubility at 24 h [15]: 231 µM (≈ 81.5 µg/mL); solubility at 24 h ([16]; water, pH 7.4): 53 µM (≈ 18.7 µg/mL); inhibition [17]: inactive; inhibition [18]: Active; Stability [9]: Stable; Stability [10]: Stable; IC50 [19]: 22 nM; inhibition (INH) ([19]; rat): Dose-dependent effect
6 | CCCN1COc2cc(Nc3ccnc4cc(Cl)ccc34)ccc2C1 | 40 | 21 | 2 |  |  | Stability [6]: Unstable; Stability [7]: Stable; Stability [8]: Stable
7 | O=c1c2ccc(Nc3ccnc4cc(Cl)ccc34)cc2ncn1Cc1ccccc1 | > 1000 | > 1000 |  |  |  | 
8 | Clc1ccc2c(Nc3ccc4c(c3)NCN(Cc3ccccc3)C4)ccnc2c1 | 67 | 53 |  | 25000 | 40000 | inhibition (Oryctolagus cuniculus): 35%; ED50 (Plasmodium berghei [11]): 15.7 mg/kg; remaining at 1 h (CYP3A4): 18%; solubility at 24 h [15]: 122 µM (≈ 48.9 µg/mL); solubility ([16]; buffer, pH 7.4, 24 h, BLD = below limit of detection): BLD; IC50 [20]: 228000 nM; inhibition [17]: inactive; inhibition [18]: Active; Stability [9]: Stable; Stability [10]: Stable
9 | CCCn1cnc2cc(Nc3ccnc4cc(Cl)ccc34)ccc2c1=O | > 1000 | > 1000 |  |  |  | 
10 | C[C@@H]1O[C@@H](O[C@H]2C[C@@H](O)[C@]3(CO)[C@H]4[C@H](O)C[C@]5(C)[C@@H](C6=CC(=O)OC6)CC[C@]5(O)[C@@H]4CC[C@]3(O)C2)[C@H](O)[C@H](O)[C@H]1O |  |  |  |  |  | inhibition (Oryctolagus cuniculus): Active
11 | CCN1COc2cc(Nc3ccnc4cc(Cl)ccc34)ccc2C1 | 72 | 23 | 3.1 | 6000 | 29000 | Activity (Plasmodium berghei [21]): Active; Stability [6]: Unstable; Stability [7]: Stable; Stability [8]: Stable
12 | O=C1c2ccc(Nc3ccnc4cc(Cl)ccc34)cc2NCN1Cc1ccccc1 | > 1000 | > 1000 |  |  |  | 
13 | CC(C)(C)NC(=O)[C@@H]1C[C@@H]2CCCC[C@@H]2CN1C[C@@H](O)[C@H](Cc1ccccc1)NC(=O)[C@H](CC(N)=O)NC(=O)c1ccc2ccccc2n1 |  |  |  |  |  | IC50 [20]: 13000 nM
14 | O=c1c2ccc(Nc3ccnc4cc(Cl)ccc34)cc2ncn1Cc1ccc(CN2CCCC2)cc1 | 83 | 31 | 2.7 |  |  | 
15 | CCN(CC)CCCC(C)Nc1ccnc2cc(Cl)ccc12 (configuration not stated) [CHLOROQUINE] |  |  |  | 31000 | > 80000 | 
16 | CCN(CC)Cc1ccc(Nc2ccnc3cc(Cl)ccc23)cc1O [ISOQUINE] | 31 | 27 | 1.1 |  |  | 

Source: ChEMBL document CHEMBL2176916, “Mimicking the intramolecular hydrogen bond: synthesis, biological evaluation, and molecular modeling of benzoxazines and quinazolines as potential antimalarial agents” (J Med Chem, 2012)
